Results from ChEMBL document CHEMBL5724801, “EUbOPEN Chemogenomics Library - Multiplex” (2024).
Several values for one entry are separate records, joined by “and”; a condition that tells them apart may be missing. Equal values may be shown once.

Tested on: Fibroblast
Assay: Multiplex assay against human fibroblast
Assay type: toxicity, cell-based
How it was run: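 Cells stained live at seeding with Hoechst33342, BioTracker Green Microtubule Cytoskeleton Dye, MitoTracker Red and Annexin V Alexa Fluor 680 were imaged on a CQ1 microscope at 37°C and 5% CO2 after compound addition. Their classification by CellPathfinder machine-learning gating ran from Hoechst high-intensity objects versus normal cells, to healthy, pyknosed or fragmented nuclei among normal cells, to mitotic or apoptotic among pyknosed cells. Tubulin, mitochondrial-mass and membrane-permeability phenotypes are per cents of healthy-nucleus cells.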

[1] = 12 h, 1 µM, compound concentration 1 uM
[2] = 12 h, 10 µM, compound concentration 10 uM
[3] = 24 h, 1 µM, compound concentration 1 uM
[4] = 24 h, 10 µM, compound concentration 10 uM
[5] = 48 h, 1 µM, compound concentration 1 uM
[6] = 48 h, 10 µM, compound concentration 10 uM

With `COc1cc(N2CCN(C)CC2)ccc1Nc1nccc(-c2cn(C)c3cnccc23)n1` the “Population Apoptotic (%)” value [1] was 11.76% and 10%, the “Population Fragmented Nuclei (%)” value [1] was 12.81% and 10.18% and the “Population Healthy Nuclei (%)” value [1] was 70.44% and 80.97%. For the same compound, the “Population Hoechst High Intensity Objects (%)” value [1] was 0%, the “Population Membrane Permeable-Phenotype (%)” value [1] was 3.5% and 4.92% and the “Population Mitochondria Different-Phenotype (%)” value [1] was 9.79% and 6.56%. For the same compound, the “Population Mitotic Cells (%)” value [1] was 88.24% and 90%, the “Population Normal (%)” value [1] was 100% and the “Population Pyknosed Nuclei (%)” value [1] was 16.75% and 8.85%. For the same compound, the “Population Tubulin-Different-Phenotype (%)” value [1] was 16.78% and 35.52%, the “Total Cell Count” value [1] was 203 and 226 and the “Population Apoptotic (%)” value [2] was 3.08% and 5.97%. The “Population Healthy Nuclei (%)” value [2] was 41.67% and 59.65%, the “Population Hoechst High Intensity Objects (%)” value [2] was 0% and the “Population Membrane Permeable-Phenotype (%)” value [2] was 13.85% and 8.82%. For the same compound, the “Population Mitochondria Different-Phenotype (%)” value [2] was 35.38% and 54.9%, the “Population Mitotic Cells (%)” value [2] was 96.92% and 94.03% and the “Population Normal (%)” value [2] was 100%. For the same compound, the “Population Pyknosed Nuclei (%)” value [2] was 41.67% and 39.18%, the “Population Tubulin-Different-Phenotype (%)” value [2] was 55.38% and 85.29% and the “Total Cell Count” value [2] was 156 and 171. The “Population Apoptotic (%)” value [3] was 21.74% and 7.69%, the “Population Fragmented Nuclei (%)” value [3] was 12.15% and 10.47% and the “Population Healthy Nuclei (%)” value [3] was 77.1% and 84.5%. For the same compound, the “Population Hoechst High Intensity Objects (%)” value [3] was 0%, the “Population Membrane Permeable-Phenotype (%)” value [3] was 4.85% and 5.05% and the “Population Mitochondria Different-Phenotype (%)” value [3] was 10.3% and 3.21%. For the same compound, the “Population Mitotic Cells (%)” value [3] was 78.26% and 92.31%, the “Population Normal (%)” value [3] was 100% and the “Population Pyknosed Nuclei (%)” value [3] was 10.75% and 5.04%. The “Population Tubulin-Different-Phenotype (%)” value [3] was 13.94% and 38.53%, the “Total Cell Count” value [3] was 214 and 258 and the “Population Apoptotic (%)” value [4] was 5.77% and 8.77%. For the same compound, the “Population Healthy Nuclei (%)” value [4] was 47.62% and 66.67%, the “Population Hoechst High Intensity Objects (%)” value [4] was 0% and the “Population Membrane Permeable-Phenotype (%)” value [4] was 2.86% and 10.48%. For the same compound, the “Population Mitochondria Different-Phenotype (%)” value [4] was 41.43% and 41.13%, the “Population Mitotic Cells (%)” value [4] was 94.23% and 91.23% and the “Population Normal (%)” value [4] was 100%. For the same compound, the “Population Pyknosed Nuclei (%)” value [4] was 35.37% and 30.65%, the “Population Tubulin-Different-Phenotype (%)” value [4] was 70% and 74.19% and the “Total Cell Count” value [4] was 147 and 186. The “Population Fragmented Nuclei (%)” value [5] was 17.86% and 7.25%, the “Population Healthy Nuclei (%)” value [5] was 77.23% and 87.02% and the “Population Hoechst High Intensity Objects (%)” value [5] was 0%. The “Population Membrane Permeable-Phenotype (%)” value [5] was 0% and 1.75%, the “Population Mitochondria Different-Phenotype (%)” value [5] was 12.72% and 3.95% and the “Population Mitotic Cells (%)” value [5] was 100% and 66.67%. For the same compound, the “Population Normal (%)” value [5] was 100%, the “Population Pyknosed Nuclei (%)” value [5] was 4.91% and 5.73% and the “Population Tubulin-Different-Phenotype (%)” value [5] was 12.72% and 38.16%. For the same compound, the “Total Cell Count” value [5] was 224 and 262, the “Population Fragmented Nuclei (%)” value [6] was 16.88% and 21.97% and the “Population Healthy Nuclei (%)” value [6] was 73.75% and 64.57%. The “Population Hoechst High Intensity Objects (%)” value [6] was 0%, the “Population Membrane Permeable-Phenotype (%)” value [6] was 5.08% and 2.08% and the “Population Mitochondria Different-Phenotype (%)” value [6] was 31.36% and 25%. The “Population Mitotic Cells (%)” value [6] was 66.67% and 90%, the “Population Normal (%)” value [6] was 100% and the “Population Pyknosed Nuclei (%)” value [6] was 9.38% and 13.45%. For the same compound, the “Population Tubulin-Different-Phenotype (%)” value [6] was 44.92% and 80.56% and the “Total Cell Count” value [6] was 160 and 223.
In the case of `O=C(O)C(F)(F)F.O=C1NC(=O)/C(=C/c2c[nH]c(=O)c(-c3ccc(N4CCNCC4)nc3)c2)S1`, the “Population Apoptotic (%)” value [1] was 11.76% and 21.95%, the “Population Fragmented Nuclei (%)” value [1] was 12.02% and 8.21% and the “Population Healthy Nuclei (%)” value [1] was 60.11% and 70.77%. The “Population Hoechst High Intensity Objects (%)” value [1] was 0%, the “Population Membrane Permeable-Phenotype (%)” value [1] was 3.64% and 0% and the “Population Mitochondria Different-Phenotype (%)” value [1] was 8.18% and 7.25%. For the same compound, the “Population Mitotic Cells (%)” value [1] was 88.24% and 78.05%, the “Population Normal (%)” value [1] was 100% and the “Population Pyknosed Nuclei (%)” value [1] was 27.87% and 21.03%. For the same compound, the “Population Tubulin-Different-Phenotype (%)” value [1] was 8.18% and 12.32%, the “Total Cell Count” value [1] was 183 and 195 and the “Population Apoptotic (%)” value [2] was 13.51% and 16.13%. For the same compound, the “Population Healthy Nuclei (%)” value [2] was 62.9% and 80.28%, the “Population Hoechst High Intensity Objects (%)” value [2] was 0% and the “Population Membrane Permeable-Phenotype (%)” value [2] was 5.98% and 3.51%. The “Population Mitochondria Different-Phenotype (%)” value [2] was 4.27% and 11.7%, the “Population Mitotic Cells (%)” value [2] was 86.49% and 83.87% and the “Population Normal (%)” value [2] was 100%. For the same compound, the “Population Pyknosed Nuclei (%)” value [2] was 19.89% and 14.55%, the “Total Cell Count” value [2] was 186 and 213 and the “Population Apoptotic (%)” value [3] was 10.42% and 17.86%. The “Population Fragmented Nuclei (%)” value [3] was 12.43% and 7.25%, the “Population Healthy Nuclei (%)” value [3] was 61.62% and 78.24% and the “Population Hoechst High Intensity Objects (%)” value [3] was 0%. The “Population Membrane Permeable-Phenotype (%)” value [3] was 4.39% and 3.97%, the “Population Mitochondria Different-Phenotype (%)” value [3] was 4.39% and 9.27% and the “Population Mitotic Cells (%)” value [3] was 89.58% and 82.14%. For the same compound, the “Population Normal (%)” value [3] was 100%, the “Population Pyknosed Nuclei (%)” value [3] was 25.95% and 14.51% and the “Population Tubulin-Different-Phenotype (%)” value [3] was 10.53% and 16.56%. The “Total Cell Count” value [3] was 185 and 193, the “Population Apoptotic (%)” value [4] was 24.24% and 20.59% and the “Population Fragmented Nuclei (%)” value [4] was 13.83% and 5.22%. The “Population Healthy Nuclei (%)” value [4] was 68.62% and 80%, the “Population Hoechst High Intensity Objects (%)” value [4] was 0% and the “Population Membrane Permeable-Phenotype (%)” value [4] was 3.88% and 1.09%. The “Population Mitochondria Different-Phenotype (%)” value [4] was 4.65% and 6.52%, the “Population Mitotic Cells (%)” value [4] was 75.76% and 79.41% and the “Population Normal (%)” value [4] was 100%. For the same compound, the “Population Pyknosed Nuclei (%)” value [4] was 17.55% and 14.78%, the “Population Tubulin-Different-Phenotype (%)” value [4] was 10.85% and 20.11% and the “Total Cell Count” value [4] was 188 and 230. For the same compound, the “Population Apoptotic (%)” value [5] was 26.32% and 27.27%, the “Population Fragmented Nuclei (%)” value [5] was 10.5% and 6.53% and the “Population Healthy Nuclei (%)” value [5] was 81.51% and 87.94%. For the same compound, the “Population Hoechst High Intensity Objects (%)” value [5] was 0%, the “Population Membrane Permeable-Phenotype (%)” value [5] was 1.03% and 1.71% and the “Population Mitochondria Different-Phenotype (%)” value [5] was 8.76% and 5.71%. The “Population Mitotic Cells (%)” value [5] was 73.68% and 72.73%, the “Population Normal (%)” value [5] was 100% and the “Population Pyknosed Nuclei (%)” value [5] was 7.98% and 5.53%. The “Population Tubulin-Different-Phenotype (%)” value [5] was 6.7% and 18.86%, the “Total Cell Count” value [5] was 238 and 199 and the “Population Apoptotic (%)” value [6] was 50% and 55.56%. The “Population Fragmented Nuclei (%)” value [6] was 7.94% and 3.6%, the “Population Healthy Nuclei (%)” value [6] was 88.89% and 92.34% and the “Population Hoechst High Intensity Objects (%)” value [6] was 0%. The “Population Membrane Permeable-Phenotype (%)” value [6] was 1.19% and 1.46%, the “Population Mitotic Cells (%)” value [6] was 50% and 44.44% and the “Population Normal (%)” value [6] was 100%. The “Population Pyknosed Nuclei (%)” value [6] was 3.17% and 4.05% and the “Total Cell Count” value [6] was 189 and 222.
